# Assay results from ChEMBL document CHEMBL1140733, “Comprehensive study of sansalvamide A derivatives and their structure-activity relationships against drug-resistant colon cancer cell lines” (J Med Chem, 2008).
# Square brackets hold non-standard residues; d marks the D form. Peptide text beside a SMILES is read from it. * marks the point of attachment. Cbz = O=C(OCc1ccccc1)*; Bn = c1ccc(C*)cc1
# Experiments:
# HCT-116 = experiment: Cytotoxicity against multidrug-resistant human HCT116 cells at 1 uM by thymidine incorporation assay; type: functional
# Procedure, shortened: (§1)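 HCT-116 cells were grown in IMDM and HCT-15 in RPMI 1640, each with L-glutamine, 10% FBS and penicillin-streptomycin, at 3000 cells/well. Compound was applied at 1 µM in 1% DMSO for 72 h total, with 3H-thymidine added for the final 16 h. Percent growth inhibition versus DMSO controls was scintillation-counted, averaging three wells in each of three assays.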
# HCT-15 = experiment: Cytotoxicity against multidrug-resistant human HCT15 cells at 1 uM by thymidine incorporation assay; type: functional; procedure, shortened: as §1
Structure (SMILES),inhibition at 1 µM (HCT-116),inhibition at 1 µM (HCT-15)
"CC(C)C[C@H]1NC(=O)[C@@H](Cc2ccccc2)NC(=O)[C@@H](CC(C)C)NC(=O)[C@@H](C(C)C)N(C)C(=O)[C@@H](CC(C)C)NC1=O (HELM PEPTIDE1{[dF].[dL].[dL].[CC(C)[C@H](C(=O)[*:2])N(C)[*:1]].[dL]}$PEPTIDE1,PEPTIDE1,1:R1-5:R2$$$V2.0)",18%,31%
"CC(C)C[C@@H]1NC(=O)[C@H](Cc2ccccc2)NC(=O)[C@H](CC(C)C)NC(=O)[C@H](C(C)C)N(C)C(=O)[C@H](CC(C)C)NC1=O (HELM PEPTIDE1{F.L.L.[meV].L}$PEPTIDE1,PEPTIDE1,1:R1-5:R2$$$V2.0)",6%,23%
"CC(C)C[C@@H]1NC(=O)[C@H](Cc2ccccc2)NC(=O)[C@H](CC(C)C)NC(=O)[C@@H](Cc2ccccc2)NC(=O)[C@H](CC(C)C)NC1=O (HELM PEPTIDE1{F.L.L.[dF].L}$PEPTIDE1,PEPTIDE1,1:R1-5:R2$$$V2.0)",11%,11%
CC(C)C[C@@H]1NC(=O)[C@H](Cc2ccccc2)NC(=O)[C@@H](Cc2ccccc2)NC(=O)[C@H](C(C)C)NC(=O)[C@H](CC(C)C)NC1=O,35%,14%
"CC(C)C[C@@H]1NC(=O)[C@H](Cc2ccccc2)NC(=O)[C@H](CC(C)C)N(C)C(=O)[C@H](C(C)C)N(C)C(=O)[C@H](CC(C)C)NC1=O (HELM PEPTIDE1{F.L.L.[meV].[meL]}$PEPTIDE1,PEPTIDE1,1:R1-5:R2$$$V2.0)",10%,0%
"CC(C)C[C@@H]1NC(=O)[C@H](Cc2ccccc2)NC(=O)[C@@H](Cc2ccccc2)N(C)C(=O)[C@H](C(C)C)NC(=O)[C@H](CCCCN)NC1=O (HELM PEPTIDE1{F.L.K.V.[CN([C@H](Cc1ccccc1)C(=O)[*:2])[*:1]]}$PEPTIDE1,PEPTIDE1,1:R1-5:R2$$$V2.0)",30%,26%
"CC(C)C[C@@H]1NC(=O)[C@H](C)NC(=O)[C@H](CC(C)C)NC(=O)[C@H](CC(C)C)NC(=O)[C@H](Cc2ccccc2)NC1=O (HELM PEPTIDE1{A.L.F.L.L}$PEPTIDE1,PEPTIDE1,1:R1-5:R2$$$V2.0)",23%,40%
"CC(C)C[C@@H]1C(=O)N[C@H](CC(C)C)C(=O)N(C)[C@H](C(C)C)C(=O)N[C@H](CC(C)C)C(=O)N[C@H](Cc2ccccc2)C(=O)N1C (HELM PEPTIDE1{[dF].[CC(C)C[C@H](C(=O)[*:2])N(C)[*:1]].[dL].[CC(C)[C@H](C(=O)[*:2])N(C)[*:1]].[dL]}$PEPTIDE1,PEPTIDE1,1:R1-5:R2$$$V2.0)",43%,48%
CC(C)[C@@H]1NC(=O)[C@H](Cc2ccccc2)NC(=O)[C@H](C(C)C)NC(=O)[C@@H](COCc2ccccc2)NC(=O)[C@H](C(C)C)NC1=O (cyclo(FVV[dS](Bn)V)),17%,14%
"CC(C)[C@@H]1NC(=O)[C@H](Cc2ccccc2)NC(=O)[C@H](C(C)C)NC(=O)[C@@H](C(C)C)NC(=O)[C@H](C(C)C)NC1=O (HELM PEPTIDE1{F.V.V.[dV].V}$PEPTIDE1,PEPTIDE1,1:R1-5:R2$$$V2.0)",19%,1%
"CC(C)C[C@@H]1NC(=O)[C@H](Cc2ccccc2)NC(=O)[C@H](CC(C)C)NC(=O)[C@@H](CO)NC(=O)[C@H](CC(C)C)NC1=O (HELM PEPTIDE1{F.L.L.[dS].L}$PEPTIDE1,PEPTIDE1,1:R1-5:R2$$$V2.0)",0%,11%
"CC(C)C[C@@H]1NC(=O)[C@H](CC(C)C)NC(=O)[C@@H](Cc2c[nH]c3ccccc23)NC(=O)[C@H](CC(C)C)NC(=O)[C@H](C(C)C)NC1=O (HELM PEPTIDE1{L.L.V.L.[dW]}$PEPTIDE1,PEPTIDE1,1:R1-5:R2$$$V2.0)",2%,9%
"CC(C)C[C@@H]1NC(=O)[C@H](C(C)C)NC(=O)[C@@H](CC(C)C)NC(=O)[C@@H](CC(C)C)NC(=O)[C@H](Cc2ccccc2)NC1=O (HELM PEPTIDE1{F.[dL].[dL].V.L}$PEPTIDE1,PEPTIDE1,1:R1-5:R2$$$V2.0)",28%,40%
"CC(C)C[C@@H]1NC(=O)[C@H](CC(C)C)NC(=O)[C@@H](Cc2ccccc2)NC(=O)[C@@H](CC(C)C)NC(=O)[C@@H](C(C)C)NC1=O (HELM PEPTIDE1{L.L.[dV].[dL].[dF]}$PEPTIDE1,PEPTIDE1,1:R1-5:R2$$$V2.0)",44%,35%
CC(C)C[C@@H]1NC(=O)[C@@H](Cc2ccccc2)NC(=O)[C@@H](CC(C)C)NC(=O)[C@@H](C(C)C)NC(=O)[C@H](CCCCNC(=O)OCc2ccccc2)NC1=O (cyclo(K(Cbz)[dV][dL][dF]L)),22%,13%
"CC(C)C[C@@H]1C(=O)N[C@H](Cc2ccccc2)C(=O)N[C@H](CC(C)C)C(=O)N[C@H](CC(C)C)C(=O)N[C@H](C(C)C)C(=O)N1C (HELM PEPTIDE1{[dF].[dL].[dL].[dV].[CC(C)C[C@H](C(=O)[*:2])N(C)[*:1]]}$PEPTIDE1,PEPTIDE1,1:R1-5:R2$$$V2.0)",1%,4%
